# Screening results (PubChem BioAssay)
# Most compounds without a hit are left out; they make up all but 3.8% or so of the library.
# V-ATPase pHluor: regulators of yeast V-ATPase proton pumping, primary screen, pHLuorin cytosolic pH fluorescence; S. cerevisiae; response, % at 10 µM; hit rate 0.37% among 350,000; in the data active = response mostly above about 7.3%, no sharp cut-off; inactive = mostly below about 5.4%; note: actives read high
# MPTP block: mitochondrial permeability transition pore inhibitors, primary screen, biochemical, isolated mouse mitochondria, absorbance; Ca2+ swelling absorbance, 30 min; inhibition, % at 10 µM; hit rate 1.4% among 360,000; AID 602449, 2012;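 active = inhibition of 50% or more, scaled per plate between neutral and stimulator controls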
# Exocytosis inh: LAMP-1 surface exposure blockers, TALL-104 cells – cell-based, flow cytometry, MLPCN library, primary screen; inhibition, % at 10 µM; hit rate 0.66% among 360,000; AID 651702, 2012; TALL-104 LAMP-1 surface exposure; cells stimulated with thapsigargin and PMA;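 active = inhibition above about 55%, limit read from the data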
# T cell modulator: modulators of CD8 T cell-vesicle binding, primary screen, mouse 2C CD8+ T cells, flow cytometry. 2C CD8+ T cell-vesicle binding; active compounds read low. AID 2052, 2009. hit rate 0.068% among 330,000. response (vesicle binding), % at 7 µM;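 active = response, share of CD8 T cells binding vesicles, and their 90th percentile fluorescence all below set limits, cut at about 80% in these data, passing the limit was not always enough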;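 note: values below 100% mean blocked vesicle binding to the CD8+ T cells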
#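 Benchmarks: naked versus QL9-loaded vesicles / Assay system: purified 2C TCR transgenic mouse naive CD8+ T cells / Technique: high-throughput flow cytometry with anti-B7-1 and anti-CD8 staining / Timing: Cell–vesicle co-incubation 1.5 h at 37 °C, staining 20 min on ice / Read-out: percent CD8+ FL2 mean versus row control / Probe or stimulus: QL9-loaded Drosophila micro-vesicles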
# B2AR ag: beta2AR agonists driving receptor internalization, primary screen, cell-based, FAP fluorogen, flow cytometry; Beta-2 adrenergic receptor (Homo sapiens), P07550; Am2.2-beta2AR cells; response, % (no concentration beside the values); hit rate 0.43% among 340,000;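 active = response above a set limit, near 3 SD of response in nonfluorescent compounds, cut at about 42% in these data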
# Target sequence (P07550 whole entry, looked up): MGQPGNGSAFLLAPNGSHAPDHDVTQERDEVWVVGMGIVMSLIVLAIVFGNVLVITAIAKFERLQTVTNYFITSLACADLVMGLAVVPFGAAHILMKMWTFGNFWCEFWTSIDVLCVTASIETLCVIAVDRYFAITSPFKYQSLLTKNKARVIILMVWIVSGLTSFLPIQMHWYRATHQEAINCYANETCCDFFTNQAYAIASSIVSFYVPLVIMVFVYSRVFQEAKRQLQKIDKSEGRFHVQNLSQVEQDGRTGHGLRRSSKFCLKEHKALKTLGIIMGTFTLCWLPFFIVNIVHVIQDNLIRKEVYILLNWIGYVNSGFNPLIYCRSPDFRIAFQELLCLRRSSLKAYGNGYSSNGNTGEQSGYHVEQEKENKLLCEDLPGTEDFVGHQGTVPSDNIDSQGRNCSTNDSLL
# rCAG binder: binders of r(CAG) RNA repeats, primary screen, biochemical, fluorescence | AID 651821, 2012 | inhibition, % at 3 µM | hit rate 1.3% among 370,000 | r(CAG) RNA repeat, TO-PRO-1 dye displacement fluorescence;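 active = inhibition above the plate cutoff, the mean of all test compounds on that plate plus 3 SD, cut at about 35% in these data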;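 note: higher means more dye released from RNA so lower well fluorescence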
# V-ATPase pH SP: yeast V-ATPase proton pumping modulators, confirmation, S. cerevisiae, pH-sensitive GFP, second cherry-pick; shares compounds with V-ATPase pHluor; S. cerevisiae pHLuorin cytosolic pH, V-ATPase proton transport; response, % at 10 µM; hit rate 2% among 980; in the data active = response above about 24%
# Hits are given with their value; - = inactive; . = not tested or not shown.
SMILES,V-ATPase pHluor,MPTP block,Exocytosis inh,T cell modulator,B2AR ag,rCAG binder,V-ATPase pH SP
C=CCNC(=O)CSc1nnc(-c2ccccc2Cl)n1-c1c(C)n(C)n(-c2ccccc2)c1=O,-,-,-,-,-,.,.
O=C(COC(=O)CSc1ccc2ccccc2c1)Nc1ccccc1OC(F)F,10.9,-,-,-,-,-,-
CCCCCCCCNS(=O)(=O)/C=C/c1ccccc1CNC(=O)OC(C)(C)C,.,.,.,.,.,-,.
CC(C)C(=O)Nc1ccc(Nc2ccccc2)cc1,-,-,-,-,-,-,.
O=C(C(=O)N1CCC(CNS(=O)(=O)c2ccccc2OC(F)(F)F)CC1)c1cccs1,.,.,.,.,.,-,.
COCCNC(=O)c1ccccc1NC(=O)c1ccc(OC)c(OC)c1,10.6,-,-,-,-,-,-
CCCOC(=O)c1ccc(-c2ccc(C=O)o2)cc1,8.2,-,-,-,-,-,-
Cc1ccc(S(=O)(=O)C=CS(=O)(=O)c2ccc(C)cc2)cc1,20,-,-,.,.,-,115
CCOc1ccc(NC(=O)CCC(=O)N/N=C(\C)c2cccs2)cc1,8.8,-,-,-,-,-,-
CCCn1c(O)c(/C=C2\C=NN=C2c2ccccc2)sc1=S,-,-,-,-,-,-,.
COc1cccc(C2=NOC(C(=O)Nc3ccc(C(C)=O)cc3)C2)c1 (stereo not drawn),12.5,-,-,-,-,-,-
O=C(NCC1CCCCC1)c1ccccc1[N+](=O)[O-],13,-,-,-,-,-,-
COc1ccc(-c2c(C)n([O-])c3c([n+]2=O)CCCC3)cc1,10.2,-,-,-,-,-,-
O=C(NC1=NCCS1)c1cccc(F)c1,-,-,-,-,-,-,-
COc1ccc(CNC(=S)NCc2ccc(OC)cc2)cc1,7.1,-,-,-,-,-,-
COc1ccc(OC)c(-n2c(SCC(=O)NCc3ccco3)nnc2-c2c[nH]c3ccccc23)c1,12.4,-,-,-,-,-,-
COCCCNC(=O)c1ccc2c(c1)OCO2,-,-,-,-,-,-,.
CC1CCc2c(sc3ncn(Cc4ccc(C(=O)O)cc4)c(=O)c23)C1 (stereo not drawn),6.6,-,-,-,-,-,-
COC(=O)[C@]12C[C@H](CC(=O)NCc3cccc(C(F)(F)F)c3)C(=O)N(Cc3cccc4ccccc34)C1=C[C@H](C1CCCC1)O[C@@H]2C,.,.,.,.,.,-,.
COc1ccccc1NC(=O)c1ccc(COc2ccccc2OC)cc1,10.3,-,-,-,-,-,-
CCOc1ccc(CCNC(=O)CSc2cc(=O)n(CC)c3ccccc23)cc1OCC,14,-,-,-,-,-,-
NS(=O)(=O)c1ccc(CCNC(=O)c2ccco2)cc1,11,-,-,-,-,-,-
CCC(=O)OCCCN1CCC2(CCC(c3ccccc3)CC2)C1=O (stereo not drawn),.,.,.,.,.,-,.
COC(=O)c1cc(C)sc1NC(=O)C1CC=CCC1C(=O)O (stereo not drawn),-,-,-,-,-,-,.
Cc1cccc(S(=O)(=O)N(C)C[C@H]2OCc3cn(nn3)CCCC(=O)N([C@H](C)CO)C[C@@H]2C)c1,4.9,-,-,.,.,-,-
SMILES,V-ATPase pHluor,MPTP block,Exocytosis inh,T cell modulator,B2AR ag,rCAG binder,V-ATPase pH SP
COc1ccc(-c2nn(C)c(=O)c3ccccc23)cc1NC(=O)Cn1nc(C)c2ccccc2c1=O,9.9,-,-,-,48,-,-
Cc1cc(C(=O)Nc2ccccc2)c2ccccc2n1,-,-,-,-,-,-,.
COCCNC(=S)N(CCc1c(C)[nH]c2ccc(F)cc12)Cc1cccs1,-,-,-,-,-,-,.
O=C(c1ccc(-c2ccc([N+](=O)[O-])cc2)o1)N1CCCC(C(F)(F)F)C1 (stereo not drawn),-,-,-,-,-,-,.
O=C1CSC(c2ccccc2[N+](=O)[O-])N1c1cccc(F)c1 (stereo not drawn),8.3,-,-,-,-,-,-
COc1ccc(S[C@]2(C(=O)N3CCOCC3)CC(=O)N(C(=O)/C=C/c3ccccc3)[C@@H]2c2ccc(OC)cc2)cc1,.,.,.,.,.,-,.
Cc1cccc(-c2cccc3c4c([nH]c23)[C@@H]2C[C@H]3[C@@H](CN2CC4)[C@H](C)ON3C)c1,.,.,.,.,.,-,.
c1cnc(N2CC[N+]3(CCCC3)CC2)nc1,-,-,-,-,-,-,.
CCOC(=O)C1=C(C(=O)OCC)C2N(Cc3ccc(C#N)cc3)c3ccccc3[C@@]23C[C@@H](C(=O)OC)N(S(=O)(=O)c2cccs2)C3=N1 (stereo partly drawn),.,.,.,.,.,-,.
CCN(C)c1nc(C)nc2c1nnn2Cc1ccccc1,.,.,.,.,.,-,.
O=C(O)CCN1C(=O)C2C3CC(C2C1=O)C1C(c2ccccc2)c2sc(=O)n(-c4ccccc4)c2SC31 (stereo not drawn),9.2,-,-,-,-,-,-
CC(=O)N[C@H]1C[C@@H]2O[C@H](CO)CC[C@@H]2O[C@@H]1CCc1ccc(-c2ccc(F)cc2)cc1,.,.,.,.,.,-,.
Cc1c(C)n2c3c(cccc13)CC2,6.0,-,-,-,-,-,-
C[C@@H]1OC(C2CCCCC2)N(C)[C@H]2C[C@H]3c4cc(N5CCOCC5)ccc4CCN3C[C@@H]12 (stereo partly drawn),.,.,.,.,.,-,.
NCCN1CCN(S(=O)(=O)c2ccc3c(c2)CCN3C(=O)C2CCC2)CC1,.,.,.,.,.,-,.
CC(=O)NC(=S)Nc1ccc(NC(=O)COc2ccc(C(C)C)cc2)cc1,-,-,-,-,-,-,.
Cc1ccc(-n2c3c(cc(C(=O)NCCCN4CCOCC4)c2=O)C(=O)CC(C)(C)C3)cc1,11,-,-,-,-,-,-
O=C(C1CCN(c2ncnc3c2sc2cccc(F)c23)CC1)N1CCN(Cc2ccccc2)CC1,.,.,.,.,.,-,.
Cc1cccc(N2CCN(C(=O)c3cc(=O)[nH]c4ccccc34)CC2)c1C,14,-,-,-,-,-,-
Cn1nnnc1Sc1c(Cl)cccc1[N+](=O)[O-],7.8,-,-,-,-,-,-
CC(=O)Nc1nnc(SCC(=O)c2ccc(F)cc2)s1,-,-,-,-,-,-,.
CCCC(=O)N1CCC(NS(=O)(=O)c2ccc3c(c2)CCN3C(C)=O)CC1,.,.,.,.,.,-,.
Cc1ccc(N2CCN(S(=O)(=O)N3CCCCC3)CC2)cc1C,11,-,-,-,-,-,-
CC(C)(C)NC(=O)c1cc2c(ccc3ccccc32)oc1=O,8.9,-,-,-,-,-,-
Cc1cn2c(=O)c3ncn(C4OC(CO)C(O)C4O)c3n(C)c2n1 (stereo not drawn),.,.,.,.,.,-,.
CC(C)COC(=O)NCCCOC(=O)Nc1ccccc1,-,-,-,-,-,-,.
COc1cc(-c2nnc(SCC(=O)NN=Cc3c[nH]c4ccccc34)n2-c2ccccc2)cc(OC)c1OC,.,.,.,.,.,-,.
